In ChEMBL document CHEMBL1821604, “Anticancer activity and cDNA microarray studies of a (RS)-1,2,3,5-tetrahydro-4,1-benzoxazepine-3-yl]-6-chloro-9H-purine, and an acyclic (RS)-O,N-acetalic 6-chloro-7H-purine” (Eur J Med Chem, 2011):

How the values were obtained:
Format in all cases: functional
MCF7 [1] = assay: Upregulation of HOXB2 gene expression in human MCF7 cells at IC50 after 48 hrs by cDNA microarray technique relative to control
HT-29 [2] = assay: Down regulation of CDH4 gene expression in human HT-29 cells at IC50 after 48 hrs by cDNA microarray technique relative to control
Method in brief: (§1)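 8 × 10⁶ cells exposed 48 h to compound at its IC50 concentration; total RNA isolated with trizol/chloroform and RNeasy columns including on-column DNase step; RNA quantified by OD 260/280; DMSO-treated cultures as control.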

MCF7 [3] = assay: Down regulation of TSSK6 gene expression in human MCF7 cells at IC50 after 48 hrs by cDNA microarray technique relative to control
MCF7 [4] = assay: Upregulation of NPAT gene expression in human MCF7 cells at IC50 after 48 hrs by cDNA microarray technique relative to control
MCF7 [5] = assay: Down regulation of THSD2 gene expression in human MCF7 cells at IC50 after 48 hrs by cDNA microarray technique relative to control
MCF7 [6] = assay: Down regulation of FLJ35954 gene expression in human MCF7 cells at IC50 after 48 hrs by cDNA microarray technique relative to control
Method in brief: (§2)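 Cells (8 × 10⁶) were cultured in DMEM with 10% heat-inactivated FBS at 37 °C under 5% CO₂. They were exposed for 48 h to compound at its IC₅₀, with DMSO-treated parallel cultures as controls (final DMSO ≤0.1% v/v). Total RNA was isolated by trizol/chloroform phase separation, RNeasy column cleanup and on-column DNase, then quantified by OD260/OD280. Expression was profiled by cDNA microarray relative to control.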

HT-29 [7] = assay: Upregulation of CTSZ gene expression in human HT-29 cells at IC50 after 48 hrs by cDNA microarray technique relative to control
MCF7 [8] = assay: Down regulation of CHST9 gene expression in human MCF7 cells at IC50 after 48 hrs by cDNA microarray technique relative to control; method in brief: as §1
MCF7 [9] = assay: Upregulation of PTPNS1 gene expression in human MCF7 cells at IC50 after 48 hrs by cDNA microarray technique relative to control
HT-29 [10] = assay: Down regulation of HKE2 gene expression in human HT-29 cells at IC50 after 48 hrs by cDNA microarray technique relative to control; method in brief: as §2
MCF7 [11] = assay: Upregulation of RHOH gene expression in human MCF7 cells at IC50 after 48 hrs by cDNA microarray technique relative to control
MCF7 [12] = assay: Down regulation of C9orf125 gene expression in human MCF7 cells at IC50 after 48 hrs by cDNA microarray technique relative to control; method in brief: as §1
HT-29 [13] = assay: Down regulation of IL26 gene expression in human HT-29 cells at IC50 after 48 hrs by cDNA microarray technique relative to control; method in brief: as §2
MCF7 [14] = assay: Down regulation of ZNF354A gene expression in human MCF7 cells at IC50 after 48 hrs by cDNA microarray technique relative to control
HT-29 [15] = assay: Down regulation of GK001 gene expression in human HT-29 cells at IC50 after 48 hrs by cDNA microarray technique relative to control; method in brief: as §2
HT-29 [16] = assay: Down regulation of RHOV gene expression in human HT-29 cells at IC50 after 48 hrs by cDNA microarray technique relative to control
Method in brief: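 HT-29 cells were grown in DMEM with 10% heat-inactivated FBS at 37 °C under 5% CO2. Cultures of 8 × 10⁶ cells were treated for 48 h; controls got DMSO at ≤0.1% v/v final. Cells were detached with PBS-EDTA and total RNA was extracted with trizol/chloroform and RNeasy columns with on-column DNase. RNA was quantified by OD 260/280 before cDNA microarray comparison with control.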

MCF7 [17] = assay: Upregulation of ANKRD35 gene expression in human MCF7 cells at IC50 after 48 hrs by cDNA microarray technique relative to control
MCF7 [18] = assay: Upregulation of MYCN gene expression in human MCF7 cells at IC50 after 48 hrs by cDNA microarray technique relative to control
HT-29 [19] = assay: Down regulation of LOC203427 gene expression in human HT-29 cells at IC50 after 48 hrs by cDNA microarray technique relative to control
HT-29 [20] = assay: Down regulation of ORM1 gene expression in human HT-29 cells at IC50 after 48 hrs by cDNA microarray technique relative to control
MCF7 [21] = assay: Upregulation of X77737 gene expression in human MCF7 cells at IC50 after 48 hrs by cDNA microarray technique relative to control
MCF7 [22] = assay: Upregulation of MAGEA2B gene expression in human MCF7 cells at IC50 after 48 hrs by cDNA microarray technique relative to control
HT-29 [23] = assay: Down regulation of PP1201 gene expression in human HT-29 cells at IC50 after 48 hrs by cDNA microarray technique relative to control
HT-29 [24] = assay: Down regulation of LMNB1 gene expression in human HT-29 cells at IC50 after 48 hrs by cDNA microarray technique relative to control; method in brief: as §2
HT-29 [25] = assay: Down regulation of SLC39A7 gene expression in human HT-29 cells at IC50 after 48 hrs by cDNA microarray technique relative to control
HT-29 [26] = assay: Down regulation of GANAB gene expression in human HT-29 cells at IC50 after 48 hrs by cDNA microarray technique relative to control; method in brief: as §2
HT-29 [27] = assay: Down regulation of FLJ23436 gene expression in human HT-29 cells at IC50 after 48 hrs by cDNA microarray technique relative to control; method in brief: as §2
HT-29 [28] = assay: Down regulation of SOCS4 gene expression in human HT-29 cells at IC50 after 48 hrs by cDNA microarray technique relative to control
HT-29 [29] = assay: Down regulation of HIRA gene expression in human HT-29 cells at IC50 after 48 hrs by cDNA microarray technique relative to control; method in brief: as §2
HT-29 [30] = assay: Down regulation of NIPSNAP3B gene expression in human HT-29 cells at IC50 after 48 hrs by cDNA microarray technique relative to control

COC(CN(c1ccccc1CO)S(=O)(=O)c1ccccc1[N+](=O)[O-])n1cnc2ncnc(Cl)c21 (racemic)
fold change (FC) (MCF7 [1]): 2.74
fold change (FC) (HT-29 [2]): -2.22
fold change (FC) (MCF7 [3]): -2.43
fold change (FC) (MCF7 [4]): 2.68
fold change (FC) (MCF7 [5]): -2.28
fold change (FC) (MCF7 [6]): -2.06
fold change (FC) (HT-29 [7]): 2.23
fold change (FC) (MCF7 [8]): -2.53
fold change (FC) (MCF7 [9]): 2.89

O=C(OCC1c2ccccc2-c2ccccc21)N1CC(n2cnc3c(Cl)ncnc32)OCc2ccccc21 (racemic)
fold change (FC) (HT-29 [10]): -2
fold change (FC) (MCF7 [11]): 2.2
fold change (FC) (MCF7 [12]): -3.38
fold change (FC) (HT-29 [13]): -2.22
fold change (FC) (MCF7 [14]): -2.05
fold change (FC) (HT-29 [15]): -2.03
fold change (FC) (HT-29 [16]): -2.07
fold change (FC) (MCF7 [17]): 6.08
fold change (FC) (MCF7 [18]): 2.98
fold change (FC) (HT-29 [19]): -2.13
fold change (FC) (HT-29 [20]): -2.19
fold change (FC) (MCF7 [21]): 3.11
fold change (FC) (MCF7 [22]): 2.53
fold change (FC) (HT-29 [23]): -2.04
fold change (FC) (HT-29 [24]): -3
fold change (FC) (HT-29 [25]): -2.19
fold change (FC) (HT-29 [26]): -2.04
fold change (FC) (HT-29 [27]): -2.2
fold change (FC) (HT-29 [28]): -2
fold change (FC) (HT-29 [29]): -2.35
fold change (FC) (HT-29 [30]): -2.21
